Results taken from ChEMBL document CHEMBL1145545, “Discovery of a novel A2B adenosine receptor antagonist as a clinical candidate for chronic inflammatory airway diseases” (J Med Chem, 2008).
pKi: −log10 of the molar value.

What was measured:
Homo sapiens [1] = species on record: Homo sapiens; assay: Selectivity for human recombinant adenosine A2B receptor over human recombinant adenosine A3 receptor
Adenosine receptor A1 = target: T1, Adenosine receptor A1 (Homo sapiens, UniProt P30542); assay: Displacement of [3H]CPX from human recombinant adenosine A1 receptor expressed in CHO cells; type: cell-based
T1 sequence (P30542 whole entry): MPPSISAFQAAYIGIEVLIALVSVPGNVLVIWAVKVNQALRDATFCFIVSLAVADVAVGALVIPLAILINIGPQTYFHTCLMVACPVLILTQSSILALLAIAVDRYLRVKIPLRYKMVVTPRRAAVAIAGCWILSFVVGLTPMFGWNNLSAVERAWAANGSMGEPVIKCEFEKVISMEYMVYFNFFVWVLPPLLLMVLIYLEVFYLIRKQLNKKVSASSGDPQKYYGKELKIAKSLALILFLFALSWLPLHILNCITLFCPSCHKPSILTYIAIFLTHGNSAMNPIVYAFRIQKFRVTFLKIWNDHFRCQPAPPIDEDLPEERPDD
Method in brief: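 CHO cell membranes stably expressing human A1 receptor; 0.5 nM [3H]CPX competed with test compound in 50 mM Tris/1 mM EDTA plus 1 U/mL adenosine deaminase, 25 °C, 90 min, gentle agitation; filtration and four ice-cold Tris/MgCl2 washes. Nonspecific binding defined with 1 µM CPX; Ki values derived.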

Homo sapiens [2] = species on record: Homo sapiens; assay: Selectivity for human recombinant adenosine A2B receptor over human recombinant adenosine A1 receptor
Adenosine receptor A3 = target: T2, Adenosine receptor A3 (Homo sapiens, UniProt P0DMS8); assay: Displacement of [125I]ABMECA from human recombinant adenosine A3 receptor expressed in CHO cells; type: cell-based
T2 sequence (P0DMS8 whole entry): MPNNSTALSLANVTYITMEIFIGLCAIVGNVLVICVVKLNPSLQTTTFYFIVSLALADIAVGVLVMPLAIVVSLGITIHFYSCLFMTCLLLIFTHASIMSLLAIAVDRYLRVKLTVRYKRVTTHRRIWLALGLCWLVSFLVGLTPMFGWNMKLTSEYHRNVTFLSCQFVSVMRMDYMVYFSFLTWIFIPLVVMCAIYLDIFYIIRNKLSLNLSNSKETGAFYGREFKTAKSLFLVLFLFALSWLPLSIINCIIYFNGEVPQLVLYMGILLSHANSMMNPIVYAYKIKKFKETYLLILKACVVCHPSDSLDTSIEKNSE
Method in brief: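 Human A3 receptor stably expressed in CHO cells; membranes incubated with 0.1 nM 125I-AB-MECA and test compound in 50 mM Tris, 1 mM EDTA, 10 mM MgCl2 plus 1 U/mL adenosine deaminase, 25 °C, 90 min; filtration, four ice-cold washes. Nonspecific binding defined with 1 µM IB-MECA; Ki determined.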

Adenosine receptor A2b = target: T3, Adenosine receptor A2b (Homo sapiens, UniProt P29275); assay: Displacement of [3H]ZM-241385 from human recombinant adenosine A2B receptor expressed in HEK293 cells; type: cell-based
T3 sequence (P29275 whole entry): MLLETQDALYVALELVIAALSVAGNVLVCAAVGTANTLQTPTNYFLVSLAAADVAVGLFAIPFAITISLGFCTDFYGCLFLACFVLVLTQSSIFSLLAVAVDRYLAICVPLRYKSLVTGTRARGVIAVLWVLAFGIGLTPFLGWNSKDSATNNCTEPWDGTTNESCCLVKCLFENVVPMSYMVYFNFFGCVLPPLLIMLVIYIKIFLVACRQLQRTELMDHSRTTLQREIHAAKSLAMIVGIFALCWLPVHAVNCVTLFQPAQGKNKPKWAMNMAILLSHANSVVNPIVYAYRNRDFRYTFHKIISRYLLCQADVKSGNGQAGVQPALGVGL
Method in brief: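 Membranes from HEK293 cells stably expressing human A2B receptor; competition with 10 nM radioligand, 50 µg membrane protein, in 50 mM Tris/1 mM EDTA with 1 U/mL adenosine deaminase, 25 °C for 90 min with gentle agitation; filtration, four ice-cold Tris/MgCl2 washes. Nonspecific binding defined with 10 µM unlabelled ligand; Ki calculated.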

[3] = Half life in Sprague-Dawley rat at 2 mg/kg, po; type: ADME, organism-based; set-up: dose 2 mg/kg, route oral; settings: in vivo
[4] = Cmax in Sprague-Dawley rat at 2 mg/kg, po; type: ADME, organism-based; set-up: dose 2 mg/kg, route oral; settings: in vivo
Homo sapiens [5] = species on record: Homo sapiens; assay: Selectivity for human recombinant adenosine A2B receptor over human recombinant adenosine A2A receptor
Adenosine receptor A2a = Adenosine receptor A2a (Homo sapiens, UniProt P29274); assay: Displacement of [3H]ZM-241385 from human recombinant adenosine A2A receptor expressed in HEK293 cells; type: cell-based
Adenosine receptor A2a, sequence (P29274 whole entry): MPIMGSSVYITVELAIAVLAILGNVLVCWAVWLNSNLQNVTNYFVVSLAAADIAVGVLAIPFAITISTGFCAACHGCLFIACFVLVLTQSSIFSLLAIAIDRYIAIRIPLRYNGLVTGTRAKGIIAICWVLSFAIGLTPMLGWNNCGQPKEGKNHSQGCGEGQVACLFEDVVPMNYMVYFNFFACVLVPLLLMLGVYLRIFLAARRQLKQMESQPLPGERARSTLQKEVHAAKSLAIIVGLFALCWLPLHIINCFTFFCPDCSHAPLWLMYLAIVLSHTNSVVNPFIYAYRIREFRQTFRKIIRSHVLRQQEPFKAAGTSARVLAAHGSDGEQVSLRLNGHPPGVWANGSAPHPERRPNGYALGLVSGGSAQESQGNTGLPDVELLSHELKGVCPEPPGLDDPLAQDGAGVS
Method in brief: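 Membranes from HEK293 cells stably expressing human A2A receptor; 2 nM radioligand competed in 50 mM Tris/1 mM EDTA with 1 U/mL adenosine deaminase for 90 min at 25 °C with agitation; filtration, four ice-cold Tris/MgCl2 washes. Nonspecific binding defined with 1 µM unlabelled ligand; Ki computed.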

[6] = Tmax in Sprague-Dawley rat at 2 mg/kg, po; type: ADME, organism-based; set-up: dose 2 mg/kg, route oral; settings: in vivo
[7] = AUC (0 to tlast) in Sprague-Dawley rat at 2 mg/kg, po; type: ADME, organism-based; set-up: dose 2 mg/kg, route oral; settings: plasma
[8] = Plasma concentration in Sprague-Dawley rat at 2 mg/kg, po after 6 hrs; type: ADME, organism-based; set-up: dose 2 mg/kg, route oral
[9] = Plasma concentration in Sprague-Dawley rat at 2 mg/kg, po after 4 hrs; type: ADME, organism-based; set-up: dose 2 mg/kg, route oral
[10] = target: T4, Adenosine receptor A2b (Mus musculus) (UniProt Q60614); assay: Antagonist activity at mouse adenosine A2B receptor expressed in NIH3T3 cells assessed as inhibition of NECA-induced cAMP accumulation; type: functional, cell-based
T4 sequence (whole entry): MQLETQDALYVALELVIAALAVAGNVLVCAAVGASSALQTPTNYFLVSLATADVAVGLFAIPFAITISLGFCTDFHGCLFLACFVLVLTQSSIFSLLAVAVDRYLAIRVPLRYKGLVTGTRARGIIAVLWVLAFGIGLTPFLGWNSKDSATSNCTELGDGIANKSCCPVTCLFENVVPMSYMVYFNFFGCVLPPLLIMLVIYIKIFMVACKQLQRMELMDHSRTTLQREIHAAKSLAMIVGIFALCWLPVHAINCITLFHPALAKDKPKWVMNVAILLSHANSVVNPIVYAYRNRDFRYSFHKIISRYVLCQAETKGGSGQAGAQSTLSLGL
Method in brief: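 Mouse NIH/3T3 cells stimulated with NECA (1 nM to 100 µM) without or with increasing antagonist concentrations; cAMP accumulation measured. KB obtained by Schild analysis; mean ± SEM of three experiments in duplicate.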

| SMILES | Ratio Ki (Homo sapiens [1]) | pKi (Adenosine receptor A1) | Ratio Ki (Homo sapiens [2]) | pKi (Adenosine receptor A3) | pKi (Adenosine receptor A2b) | half-life [3] [h] | Cmax [4] [ng/mL] | Ratio Ki (Homo sapiens [5]) | pKi (Adenosine receptor A2a) | Tmax [6] [h] | AUC(0-t) [7] [ng·h/mL] | concentration at 6 h [8] [ng/mL] | concentration at 4 h [9] [ng/mL] | Kb [10] [nM] |
| --- | --- | --- | --- | --- | --- | --- | --- | --- | --- | --- | --- | --- | --- | --- |
| CCCn1c(=O)c2[nH]c(-c3cnn(Cc4ccc(C(F)(F)F)nc4)c3)nc2n(CC)c1=O | 24 | 5.60 | 139 | 6.36 | 7.74 | 9.7 | 671 | 125 | 5.65 |  |  |  |  |  |
| CCCn1c(=O)c2[nH]c(-c3cnn(Cc4cccc(F)c4)c3)nc2n(CC)c1=O | 27 | 5.92 | 34 | 6.02 | 7.46 |  |  | 71 | 5.60 |  |  |  |  |  |
| CCCn1c(=O)c2[nH]c(-c3cnn(Cc4cccc(C(F)(F)F)c4)c3)nc2n(C)c1=O | 29 | 6.36 | 31 | 6.39 | 7.85 |  |  | 32 | 6.35 |  |  |  |  |  |
| CCn1c(=O)n(CC(C)C)c(=O)c2[nH]c(-c3cnn(Cc4cccc(F)c4)c3)nc21 | 10 | 5.83 | 47 | 6.49 | 7.51 |  |  | 124 | 5.41 |  |  |  |  |  |
| CC(C)Cn1c(=O)c2[nH]c(-c3cnn(Cc4cccc(F)c4)c3)nc2n(C)c1=O | 2 | 6.45 | 6 | 6.97 | 7.22 |  |  | 5 | 6.52 |  |  |  |  |  |
| Cn1c(=O)n(CC2CC2)c(=O)c2[nH]c(-c3cnn(Cc4cccc(F)c4)c3)nc21 | 5 | 6.73 | 26 | 7.46 | 8.15 |  |  | 10 | 7.14 |  |  |  |  |  |

Further lines, results first:

| Ratio Ki (Homo sapiens [1]) | pKi (Adenosine receptor A1) | Ratio Ki (Homo sapiens [2]) | pKi (Adenosine receptor A3) | pKi (Adenosine receptor A2b) | half-life [3] [h] | Cmax [4] [ng/mL] | Ratio Ki (Homo sapiens [5]) | pKi (Adenosine receptor A2a) | Tmax [6] [h] | AUC(0-t) [7] [ng·h/mL] | concentration at 6 h [8] [ng/mL] | concentration at 4 h [9] [ng/mL] | Kb [10] [nM] | SMILES |
| --- | --- | --- | --- | --- | --- | --- | --- | --- | --- | --- | --- | --- | --- | --- |
| > 375 | < 5.22 | > 250 | < 5.05 | 7.62 |  | 34.6 | > 208 | < 5.30 | 6 | 65.6 | 17.3 | 7.75 |  | CCCn1c(=O)c2[nH]c(-c3cnn(Cc4noc(-c5ccc(C(F)(F)F)cc5)n4)c3)nc2n(CC)c1=O |
| 48 | 5.71 | 88 | 5.97 | 7.66 | 4.25 | 1110 | 149 | 5.48 |  |  |  |  | 2 | CCCn1c(=O)c2[nH]c(-c3cnn(Cc4cccc(C(F)(F)F)c4)c3)nc2n(CC)c1=O [GS 6201] |
| 25 | 5.89 | 80 | 6.40 | 7.80 |  |  | 142 | 5.64 |  |  |  |  |  | CCn1c(=O)n(CC2CC2)c(=O)c2[nH]c(-c3cnn(Cc4ccc(C(F)(F)F)nc4)c3)nc21 |
| 41 | 6.37 | 38 | 6.34 | 7.96 |  |  | 43 | 6.32 |  |  |  |  |  | CCCCn1c(=O)c2[nH]c(-c3cnn(Cc4cccc(C(F)(F)F)c4)c3)nc2n(C)c1=O |
| 7 | 6.54 | 22 | 7.02 | 7.89 |  |  | 10 | 6.86 |  |  |  |  |  | CCCn1c(=O)c2[nH]c(-c3cnn(Cc4cccc(F)c4)c3)nc2n(C)c1=O |
